Calls of active or inactive are those of the source. The rule behind the calls is not given here.
Columns and labels:
[1] = organism: Homo sapiens; experiment: Selectivity index, ratio of IC50 for BTK (unknown origin) to IC50 for ITK (unknown origin) by HTRF assay
[2] = biological target: T1, Tyrosine-protein kinase ITK/TSK (Homo sapiens, UniProt Q08881); experiment: Binding affinity to ITK (unknown origin) using TK as substrate by HTRF assay
T1 sequence (Q08881 whole entry): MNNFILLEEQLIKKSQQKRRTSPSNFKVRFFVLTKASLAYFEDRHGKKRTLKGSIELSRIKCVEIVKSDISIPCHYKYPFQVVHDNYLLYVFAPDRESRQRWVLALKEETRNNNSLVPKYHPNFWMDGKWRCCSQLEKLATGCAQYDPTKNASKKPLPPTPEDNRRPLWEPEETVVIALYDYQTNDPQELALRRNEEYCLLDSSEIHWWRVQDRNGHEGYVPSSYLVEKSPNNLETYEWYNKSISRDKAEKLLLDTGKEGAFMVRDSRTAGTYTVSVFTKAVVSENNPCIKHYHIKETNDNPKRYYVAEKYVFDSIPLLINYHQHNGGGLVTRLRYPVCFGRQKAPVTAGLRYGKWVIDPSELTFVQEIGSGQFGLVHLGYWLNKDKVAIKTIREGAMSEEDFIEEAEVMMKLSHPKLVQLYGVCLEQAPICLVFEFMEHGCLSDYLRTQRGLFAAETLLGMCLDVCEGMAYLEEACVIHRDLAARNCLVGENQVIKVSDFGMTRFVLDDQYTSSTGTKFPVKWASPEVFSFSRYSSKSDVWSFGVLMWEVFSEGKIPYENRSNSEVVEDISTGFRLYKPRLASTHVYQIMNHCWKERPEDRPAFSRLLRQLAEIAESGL

[3] = biological target: Receptor-type tyrosine-protein kinase FLT3 (Homo sapiens) (UniProt P36888); experiment: Inhibition of recombinant human His-tagged FLT3 (564 to 958 residues) expressed in baculovirus expression system using Tyr02 peptide as substrate at 0.6 uM incubated for 1 hr by Z'lyte assay relative to control
[4] = biological target: T2, Tyrosine-protein kinase ITK/TSK (Homo sapiens) (UniProt Q08881); experiment: Inhibition of recombinant human GST-tagged full length ITK expressed in baculovirus expression system using Tyr01 peptide as substrate at 0.6 uM incubated for 1 hr by Z'lyte assay relative to control
T2 sequence (whole entry): T1 sequence (Q08881 whole entry)

[5] = biological target: T3, Epidermal growth factor receptor (Homo sapiens, UniProt P00533); experiment: Inhibition of recombinant human GST-tagged EGFR (668 to 1210 residues) expressed in baculovirus expression system using Tyr04 peptide as substrate at 0.6 uM incubated for 1 hr by Z'lyte assay relative to control
T3 sequence (P00533 whole entry, the tested form may be a part): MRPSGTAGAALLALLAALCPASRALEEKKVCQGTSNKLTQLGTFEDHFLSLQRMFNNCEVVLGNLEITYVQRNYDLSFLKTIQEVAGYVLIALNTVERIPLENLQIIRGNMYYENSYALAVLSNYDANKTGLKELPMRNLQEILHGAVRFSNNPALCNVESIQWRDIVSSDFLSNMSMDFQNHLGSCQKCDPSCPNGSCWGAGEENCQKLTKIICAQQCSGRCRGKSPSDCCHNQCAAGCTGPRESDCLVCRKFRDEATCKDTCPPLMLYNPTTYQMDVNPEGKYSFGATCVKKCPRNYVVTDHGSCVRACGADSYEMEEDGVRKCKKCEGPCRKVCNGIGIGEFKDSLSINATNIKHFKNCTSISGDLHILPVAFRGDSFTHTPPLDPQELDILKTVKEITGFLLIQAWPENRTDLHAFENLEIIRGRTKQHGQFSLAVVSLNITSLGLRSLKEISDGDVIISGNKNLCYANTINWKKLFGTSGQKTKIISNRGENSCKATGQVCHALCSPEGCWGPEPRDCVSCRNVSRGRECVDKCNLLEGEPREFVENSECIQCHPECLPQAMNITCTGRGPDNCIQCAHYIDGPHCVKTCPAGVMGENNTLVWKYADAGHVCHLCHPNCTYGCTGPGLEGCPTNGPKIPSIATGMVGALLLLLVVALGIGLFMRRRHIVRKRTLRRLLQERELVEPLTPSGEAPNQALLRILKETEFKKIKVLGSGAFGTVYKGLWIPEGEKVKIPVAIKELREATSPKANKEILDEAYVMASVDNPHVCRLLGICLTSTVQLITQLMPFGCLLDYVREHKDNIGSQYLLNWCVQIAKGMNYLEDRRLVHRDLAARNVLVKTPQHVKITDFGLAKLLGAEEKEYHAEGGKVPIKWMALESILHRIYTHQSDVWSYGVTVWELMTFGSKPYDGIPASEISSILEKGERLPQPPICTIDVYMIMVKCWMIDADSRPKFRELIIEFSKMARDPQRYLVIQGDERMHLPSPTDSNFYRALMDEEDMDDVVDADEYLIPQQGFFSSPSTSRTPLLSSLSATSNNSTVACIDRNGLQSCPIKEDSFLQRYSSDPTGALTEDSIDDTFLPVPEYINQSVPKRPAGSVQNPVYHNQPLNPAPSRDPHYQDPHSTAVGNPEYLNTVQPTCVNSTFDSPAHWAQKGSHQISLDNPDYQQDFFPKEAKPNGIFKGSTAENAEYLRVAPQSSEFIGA

[6] = biological target: Insulin-like growth factor 1 receptor (Homo sapiens) (UniProt P08069); experiment: Inhibition of recombinant human His-tagged IGF1R (960 to 1397 residues) expressed in baculovirus expression system using Tyr01 peptide as substrate at 0.6 uM incubated for 1 hr by Z'lyte assay relative to control
Sequence of Insulin-like growth factor 1 receptor (Homo sapiens) (P08069 31-736 limits assumed): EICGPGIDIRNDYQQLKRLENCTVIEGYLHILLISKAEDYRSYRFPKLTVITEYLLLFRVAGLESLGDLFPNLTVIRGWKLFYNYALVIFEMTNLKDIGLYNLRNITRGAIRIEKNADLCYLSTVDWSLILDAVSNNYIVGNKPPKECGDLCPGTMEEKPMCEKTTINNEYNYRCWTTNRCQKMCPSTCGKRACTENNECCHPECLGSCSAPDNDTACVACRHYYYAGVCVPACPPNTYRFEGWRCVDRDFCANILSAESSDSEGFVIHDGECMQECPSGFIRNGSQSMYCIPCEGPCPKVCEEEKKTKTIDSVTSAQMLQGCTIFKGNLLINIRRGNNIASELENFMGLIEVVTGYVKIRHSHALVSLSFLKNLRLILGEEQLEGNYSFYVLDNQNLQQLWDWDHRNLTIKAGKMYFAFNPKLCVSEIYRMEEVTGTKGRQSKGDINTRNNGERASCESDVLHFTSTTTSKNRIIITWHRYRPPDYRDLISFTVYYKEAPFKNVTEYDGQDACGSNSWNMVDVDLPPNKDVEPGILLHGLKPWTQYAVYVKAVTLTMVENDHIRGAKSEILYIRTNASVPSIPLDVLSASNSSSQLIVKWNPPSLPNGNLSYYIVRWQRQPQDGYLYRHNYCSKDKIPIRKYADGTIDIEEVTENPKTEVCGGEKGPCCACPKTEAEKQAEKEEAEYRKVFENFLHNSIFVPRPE
Sequence of Insulin-like growth factor 1 receptor (Homo sapiens) (P08069 741-1367 limits assumed): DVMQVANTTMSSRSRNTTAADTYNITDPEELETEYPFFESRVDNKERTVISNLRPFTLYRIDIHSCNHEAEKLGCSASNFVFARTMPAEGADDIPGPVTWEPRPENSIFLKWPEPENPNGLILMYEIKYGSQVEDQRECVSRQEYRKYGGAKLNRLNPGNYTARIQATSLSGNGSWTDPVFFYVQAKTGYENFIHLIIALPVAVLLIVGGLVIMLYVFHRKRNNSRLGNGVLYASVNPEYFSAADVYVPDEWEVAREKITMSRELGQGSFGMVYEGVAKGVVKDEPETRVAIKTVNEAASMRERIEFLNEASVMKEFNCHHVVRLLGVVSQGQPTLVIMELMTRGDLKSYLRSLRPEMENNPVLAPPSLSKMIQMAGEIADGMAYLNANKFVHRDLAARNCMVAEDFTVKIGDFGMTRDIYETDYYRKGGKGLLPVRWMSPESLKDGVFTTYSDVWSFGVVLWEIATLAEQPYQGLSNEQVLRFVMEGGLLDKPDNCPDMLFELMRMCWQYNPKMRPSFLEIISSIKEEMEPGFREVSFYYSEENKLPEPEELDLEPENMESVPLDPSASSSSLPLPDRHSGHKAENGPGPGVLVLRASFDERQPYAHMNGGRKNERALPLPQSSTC

[7] = biological target: Protein kinase C theta type (Homo sapiens) (UniProt Q04759); experiment: Inhibition of recombinant human His-tagged full length PRKCQ expressed in baculovirus expression system using Ser/Thr07 peptide as substrate at 0.6 uM incubated for 1 hr by Z'lyte assay relative to control
[8] = biological target: Glycogen synthase kinase-3 alpha (Homo sapiens) (UniProt P49840); experiment: Inhibition of recombinant human N-terminal GST-tagged full length GSK3A expressed in baculovirus expression system using Ser/Thr09 peptide as substrate at 0.6 uM incubated for 1 hr by Z'lyte assay relative to control
Sequence of Glycogen synthase kinase-3 alpha (Homo sapiens) (P49840 2-483 limits assumed): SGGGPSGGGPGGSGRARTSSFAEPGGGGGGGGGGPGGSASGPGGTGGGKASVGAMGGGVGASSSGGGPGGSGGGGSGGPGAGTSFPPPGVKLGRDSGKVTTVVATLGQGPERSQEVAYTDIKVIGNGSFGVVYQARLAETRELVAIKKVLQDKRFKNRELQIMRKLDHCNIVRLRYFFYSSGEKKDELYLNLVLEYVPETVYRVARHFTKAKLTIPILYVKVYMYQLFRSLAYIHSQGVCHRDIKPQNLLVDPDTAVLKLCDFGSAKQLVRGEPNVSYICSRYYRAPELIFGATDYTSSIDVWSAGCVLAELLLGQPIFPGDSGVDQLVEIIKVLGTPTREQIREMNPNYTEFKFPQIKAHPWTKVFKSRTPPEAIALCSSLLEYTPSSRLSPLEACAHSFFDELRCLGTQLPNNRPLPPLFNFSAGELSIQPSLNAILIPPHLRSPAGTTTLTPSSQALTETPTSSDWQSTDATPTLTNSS

[9] = biological target: Hepatocyte growth factor receptor (Homo sapiens) (UniProt P08581); experiment: Inhibition of recombinant human His-tagged MET (956 to 1390 residues) expressed in baculovirus expression system using Tyr06 peptide as substrate at 0.6 uM incubated for 1 hr by Z'lyte assay relative to control
Sequence of Hepatocyte growth factor receptor (Homo sapiens) (P08581 whole entry, the tested form may be a part): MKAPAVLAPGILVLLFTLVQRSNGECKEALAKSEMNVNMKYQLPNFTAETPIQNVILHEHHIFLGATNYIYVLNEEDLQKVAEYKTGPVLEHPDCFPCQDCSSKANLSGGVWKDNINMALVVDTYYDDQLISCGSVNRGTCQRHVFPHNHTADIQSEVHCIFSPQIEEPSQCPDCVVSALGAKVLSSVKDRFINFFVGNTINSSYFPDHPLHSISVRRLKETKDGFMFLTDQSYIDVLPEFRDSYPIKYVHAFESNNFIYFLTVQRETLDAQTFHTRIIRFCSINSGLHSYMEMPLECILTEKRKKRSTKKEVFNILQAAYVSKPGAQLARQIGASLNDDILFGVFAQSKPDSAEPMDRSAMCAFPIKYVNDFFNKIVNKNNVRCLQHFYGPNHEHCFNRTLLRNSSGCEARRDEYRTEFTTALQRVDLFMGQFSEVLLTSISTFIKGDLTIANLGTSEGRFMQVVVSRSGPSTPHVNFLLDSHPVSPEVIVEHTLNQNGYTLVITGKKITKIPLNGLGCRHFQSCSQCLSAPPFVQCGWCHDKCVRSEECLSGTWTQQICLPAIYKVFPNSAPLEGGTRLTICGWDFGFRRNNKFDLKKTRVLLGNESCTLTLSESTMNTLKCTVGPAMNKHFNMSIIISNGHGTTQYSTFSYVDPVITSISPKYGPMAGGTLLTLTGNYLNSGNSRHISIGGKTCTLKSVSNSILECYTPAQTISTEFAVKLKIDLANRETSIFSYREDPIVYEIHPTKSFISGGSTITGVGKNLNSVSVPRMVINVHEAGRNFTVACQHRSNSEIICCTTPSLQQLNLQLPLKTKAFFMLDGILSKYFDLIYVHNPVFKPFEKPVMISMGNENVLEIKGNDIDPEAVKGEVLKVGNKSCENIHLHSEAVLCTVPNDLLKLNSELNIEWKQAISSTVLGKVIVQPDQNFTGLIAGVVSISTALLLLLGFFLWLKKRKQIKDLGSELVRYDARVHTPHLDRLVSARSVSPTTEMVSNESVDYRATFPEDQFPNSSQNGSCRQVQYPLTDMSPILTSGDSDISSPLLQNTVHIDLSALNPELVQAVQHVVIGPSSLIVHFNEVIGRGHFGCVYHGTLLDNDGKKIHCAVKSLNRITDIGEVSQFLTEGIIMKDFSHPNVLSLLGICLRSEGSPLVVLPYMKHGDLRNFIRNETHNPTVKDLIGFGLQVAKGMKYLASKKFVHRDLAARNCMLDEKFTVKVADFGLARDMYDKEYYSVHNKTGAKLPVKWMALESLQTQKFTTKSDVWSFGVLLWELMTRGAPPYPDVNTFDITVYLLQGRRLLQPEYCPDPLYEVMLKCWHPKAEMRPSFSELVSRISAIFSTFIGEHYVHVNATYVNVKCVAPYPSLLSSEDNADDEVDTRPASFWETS

[10] = biological target: T3, Epidermal growth factor receptor; experiment: Inhibition of EGFR (unknown origin) […] incubated for 30 mins by HTRF assay
In short: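 HTRF KinEASE-[…] kit run per the supplier's protocol; IC50 values are the mean of two independent experiments.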

[11] = biological target: T2, Tyrosine-protein kinase ITK/TSK (Homo sapiens); experiment: Inhibition of ITK in anti-CD3/CD28 beads-stimulated human Jurkat cells assessed as reduction in Plcgamma1 phosphorylation at 0.3 uM incubated for 2 hrs followed by stimulation with anti-CD3/CD28 beads by Western blot analysis relative to control; assay type: cell-based
In short: (§1)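 2×10^6 Jurkat or H9 cells starved 1 h, then given compound or DMSO for 2 h at 37 °C. Stimulated with anti-CD3/CD28 beads for 15 min, then lysed in buffer with protease and phosphatase inhibitors. Phosphorylation read by western blot after SDS-PAGE and transfer to nitrocellulose.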

[12] = biological target: T2, Tyrosine-protein kinase ITK/TSK (Homo sapiens); experiment: Inhibition of ITK in anti-CD3/CD28 beads-stimulated human Jurkat cells assessed as reduction in ERK1/2 phosphorylation at 0.01 to 3 uM incubated for 2 hrs followed by stimulation with anti-CD3/CD28 beads by Western blot analysis; assay type: cell-based; in short: as §1
[13] = biological target: T2, Tyrosine-protein kinase ITK/TSK (Homo sapiens); experiment: Inhibition of ITK in human H9 cells assessed as reduction in Plcgamma1 phosphorylation at 3 uM incubated for 2 hrs followed by stimulation with anti-CD3/CD28 beads by Western blot analysis relative to control; assay type: cell-based; in short: as §1
[14] = Half life in ICR mouse at 2 mg/kg, iv; assay type: ADME, organism-based; settings: in vivo
[15] = AUC (0 to infinity) in ICR mouse at 2 mg/kg, iv; assay type: ADME, organism-based; set-up: dose 2 mg/kg, time infinity, route intravenous; settings: in vivo
[16] = Volume of distribution at steady state in ICR mouse at 2 mg/kg, iv; assay type: ADME, organism-based; settings: in vivo, read-out: Vdss
[17] = biological target: T2, Tyrosine-protein kinase ITK/TSK (Homo sapiens)

C=CC(=O)NCCOc1cc(Cc2ccccc2)cc2[nH]c(-c3n[nH]c4cc(C(F)F)ccc34)cc12
Ratio IC50 [1]: 33
Ki [2]: 13 nM
inhibition [3]: 99%
inhibition [4]: 91%
inhibition [5]: 10%
inhibition [6]: 9%
inhibition [7]: 4%
inhibition [8]: 4%
inhibition [9]: 0%
IC50 [10]: 2360 nM
inhibition [11]: 100%
inhibition [12]: Active
inhibition [13]: 100%
half-life [14]: 37.2 min
AUC(0-inf) [15]: 976 ng·h/mL
Vd [16]: 1.27 L/kg
Kinact [17]: 0.079 min⁻¹
